The values that follow come from ChEMBL document CHEMBL4373687, “Introducing nitrogen atoms to amidoalkylindoles: potent and selective cannabinoid type 2 receptor agonists with improved aqueous solubility” (Medchemcomm, 2019).

The pEC50 is the EC50 on a negative log10 scale, so that one unit is a factor of ten. As usually defined, the Emax is the maximal effect, on the per cent scale that the assay sets. By inhibition is commonly meant the percentage by which the read-out fell short of the control.

The structures appear in SMILES notation. pEC50: −log10 of the molar value.

Data set [1] concerns the target T1, Cannabinoid receptor 1 (Homo sapiens, UniProt P21554). The data set can be described thus: Agonist activity at human CB1-receptor expressed in CHO-K1 cells coexpressing G-alpha16 at 10 uM by Fluo-4-AM dye based calcium mobilization assay. The class given is cell-based. The following applies: cho-k1, 10 µM. In outline: (§1)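 CHO-K1 cells stably co-expressing Gα16 and human CB1 or CB2, seeded 24 h. Loaded with 2 μM fluo-4 AM in HBSS (with sulfinpyrazone, pH 7.4) at 37 °C for 45 min. Compound added and calcium fluorescence recorded (ex 485/em 525 nm). CP55940 positive control, DMSO negative control. Compounds with >50% activation at 10 μM got eight-point curves in triplicate, sigmoidal fit for EC50.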
(Calcium assays in cells follow changes in intracellular calcium, usually with a dye or a luminescent sensor.)

Data set [2] addresses T1, Cannabinoid receptor 1. The data set can be described thus: Agonist activity at human CB1-receptor expressed in CHO-K1 cells coexpressing G-alpha16 by Fluo-4-AM dye based calcium mobilization assay. In kind it is cell-based. The following applies: read-out: EC50.
Data set [3] deals with T2, Cannabinoid receptor 2 (Homo sapiens, UniProt P34972). The data set can be described thus: Antagonist activity at human CB2-receptor expressed in CHO-K1 cells coexpressing G-alpha16 pre-incubated for 10 mins and later treated with 100 nM CB-receptor agonist, CP55940 by Fluo-4-AM dye based calcium mobilization assay. In kind it is functional, cell-based. The note with it: cho-k1. In outline:
(§2)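 CHO-K1 cells stably co-expressing Gα16 and human CB1 or CB2, loaded with 2 μM fluo-4 AM in HBSS pH 7.4 at 37 °C for 45 min. Pre-incubated with compound for 10 min at room temperature, then CP55940 added at 100 nM. Peak calcium read over 60 s (ex 485/em 525 nm). Rimonabant positive control. Actives got eight-point curves in triplicate, sigmoidal fit for IC50.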

For data set [4], the target named is T2, Cannabinoid receptor 2. The data set can be described thus: Agonist activity at human CB2-receptor expressed in CHO-K1 cells coexpressing G-alpha16 assessed as maximum efficacy by Fluo-4-AM dye based calcium mobilization assay relative to CP55940. The class given is functional, cell-based. In outline: as §1
Data set [5] is described as follows: Kinetic aqueous solubility of compound in phosphate-buffer containing 1% DMSO ultrasonicated for 10 mins at pH 7.4 measured using 60-95% methanol in water as gradient for 19 mins by HPLC analysis. The class given is physicochemical. The following applies: pH 7.4, 10 min. The gist of the method:
(§3)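 Kinetic solubility: 10 mM DMSO stock diluted into 10 mM phosphate buffer pH 7.4 or 1.4 (final 1% DMSO), sonicated 10 min at room temperature, filtered 0.22 μm. Quantified by C18 HPLC against a standard curve. Gradient 60–95% methanol/water with trifluoroacetic acid over 19 min at 1.0 mL/min. n = 3.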

Data set [6] has as its target T2, Cannabinoid receptor 2. Put plainly: Agonist activity at human CB2-receptor expressed in CHO-K1 cells coexpressing G-alpha16 at 10 uM by Fluo-4-AM dye based calcium mobilization assay. The class given is functional, cell-based. The gist of the method: as §1
For data set [7], the target named is T1, Cannabinoid receptor 1. The data set can be described thus: Antagonist activity at human CB1-receptor expressed in CHO-K1 cells coexpressing G-alpha16 at 10 uM pre-incubated for 10 mins and later treated with 100 nM CB-receptor agonist, CP55940 by Fluo-4-AM dye based calcium mobilization assay. The class given is cell-based. In outline: as §2
Data set [8] concerns the target T1, Cannabinoid receptor 1. The data set can be described thus: Agonist activity at human CB1-receptor expressed in CHO-K1 cells coexpressing G-alpha16 assessed as maximum efficacy by Fluo-4-AM dye based calcium mobilization assay relative to CP55940. In kind it is cell-based. The gist of the method: as §1
In data set [9] the target is T2, Cannabinoid receptor 2. The data set can be described thus: Agonist activity at human CB2-receptor expressed in CHO-K1 cells coexpressing G-alpha16 by Fluo-4-AM dye based calcium mobilization assay. In kind it is functional, cell-based. The note with it: read-out: EC50.
Data set [10] has as its target T1, Cannabinoid receptor 1. Put plainly: Antagonist activity at human CB1-receptor expressed in CHO-K1 cells coexpressing G-alpha16 pre-incubated for 10 mins and later treated with 100 nM CB-receptor agonist, CP55940 by Fluo-4-AM dye based calcium mobilization assay. The class given is cell-based. The gist of the method:
as §2

Data set [11] deals with T2, Cannabinoid receptor 2. Put plainly: Antagonist activity at human CB2-receptor expressed in CHO-K1 cells coexpressing G-alpha16 at 10 uM pre-incubated for 10 mins and later treated with 100 nM CB-receptor agonist, CP55940 by Fluo-4-AM dye based calcium mobilization assay. The class given is functional, cell-based. In outline: as §2
The nature of data set [12]: Kinetic aqueous solubility of compound in phosphate-buffer containing 1% DMSO ultrasonicated for 10 mins at pH 1.4 measured using 60-95% methanol in water as gradient for 19 mins by HPLC analysis. The following applies: pH 1.4, 10 min. The class given is physicochemical. In outline: as §3
Data set [13] can be described thus: Kinetic aqueous solubility of compound in phosphate-buffer containing 1% DMSO ultrasonicated for 10 mins at pH 1.4 measured using 50-95% methanol in water as gradient for 23 mins by HPLC analysis. In kind it is physicochemical. The note with it: pH 1.4, 10 min. In outline:
(§4)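 Kinetic solubility: 10 mM DMSO stock diluted into 10 mM phosphate buffer pH 7.4 or 1.4 (final 1% DMSO), sonicated 10 min at room temperature, filtered 0.22 μm. Quantified by C18 HPLC against a standard curve. Gradient 50–95% methanol/water with trifluoroacetic acid over 23 min at 1.0 mL/min. n = 3.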

Data set [14] is described as follows: Kinetic aqueous solubility of compound in phosphate-buffer containing 1% DMSO ultrasonicated for 10 mins at pH 7.4 measured using 50-95% methanol in water as gradient for 23 mins by HPLC analysis. In kind it is physicochemical. The gist of the method:
as §4

Data set [15] can be described thus: Kinetic aqueous solubility of compound in phosphate-buffer containing 1% DMSO ultrasonicated for 10 mins at pH 7.4 by HPLC analysis. In kind it is physicochemical. The following applies: pH 7.4, 10 min. In outline: (§5)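 Kinetic solubility: 10 mM DMSO stock diluted into 10 mM phosphate buffer at pH 7.4 or 1.4 (final 1% DMSO). Sonicated 10 min at room temperature and filtered through a 0.22 μm PTFE filter. Concentration determined by reversed-phase C18 HPLC (275/290 nm) against a standard curve. n = 3.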

Data set [16] is described as follows: Kinetic aqueous solubility of compound in phosphate-buffer containing 1% DMSO ultrasonicated for 10 mins at pH 1.4 by HPLC analysis. In kind it is physicochemical. The note with it: pH 1.4, 10 min. In outline:
as §5

Data set [17] can be described thus: Kinetic aqueous solubility of compound in phosphate-buffer containing 1% DMSO ultrasonicated for 10 mins at pH 7.4 measured using 80-95% methanol in water as gradient for 19 mins by HPLC analysis. The following applies: pH 7.4, 10 min. In kind it is physicochemical. In outline:
(§6)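 Kinetic solubility: 10 mM DMSO stock diluted into 10 mM phosphate buffer pH 7.4 or 1.4 (final 1% DMSO), sonicated 10 min at room temperature, filtered 0.22 μm. Quantified by C18 HPLC against a standard curve. Gradient 80–95% methanol/water with trifluoroacetic acid over 19 min at 1.2 mL/min. n = 3.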

Data set [18] can be described thus: Kinetic aqueous solubility of compound in phosphate-buffer containing 1% DMSO ultrasonicated for 10 mins at pH 1.4 measured using 80-95% methanol in water as gradient for 19 mins by HPLC analysis. The class given is physicochemical. The following applies: pH 1.4, 10 min. In outline:
as §6

T2 sequence (P34972 whole entry): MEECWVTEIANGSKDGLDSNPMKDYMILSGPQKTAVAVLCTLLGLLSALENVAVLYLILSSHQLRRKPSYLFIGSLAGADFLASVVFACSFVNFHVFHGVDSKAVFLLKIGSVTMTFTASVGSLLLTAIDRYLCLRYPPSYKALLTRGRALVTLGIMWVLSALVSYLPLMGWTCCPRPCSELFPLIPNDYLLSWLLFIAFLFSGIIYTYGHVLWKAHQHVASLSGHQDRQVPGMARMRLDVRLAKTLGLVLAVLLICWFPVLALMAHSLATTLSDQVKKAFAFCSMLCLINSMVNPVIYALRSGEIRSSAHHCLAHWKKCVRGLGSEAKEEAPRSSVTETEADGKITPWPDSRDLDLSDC
T1 sequence (P21554 whole entry): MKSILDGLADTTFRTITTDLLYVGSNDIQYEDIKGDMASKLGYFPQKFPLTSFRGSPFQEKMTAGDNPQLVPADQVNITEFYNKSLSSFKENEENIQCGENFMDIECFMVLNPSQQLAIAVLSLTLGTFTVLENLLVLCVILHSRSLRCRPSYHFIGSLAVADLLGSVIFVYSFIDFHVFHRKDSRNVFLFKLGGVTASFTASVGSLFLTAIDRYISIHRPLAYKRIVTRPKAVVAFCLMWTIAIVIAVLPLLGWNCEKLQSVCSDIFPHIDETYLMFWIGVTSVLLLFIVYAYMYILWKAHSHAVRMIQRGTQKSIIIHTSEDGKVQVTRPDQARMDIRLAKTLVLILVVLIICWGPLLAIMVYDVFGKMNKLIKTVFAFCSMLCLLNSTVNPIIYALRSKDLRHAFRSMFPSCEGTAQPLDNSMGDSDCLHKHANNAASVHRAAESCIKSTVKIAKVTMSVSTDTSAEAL

For the compound `O=C(NC12CC3CC(CC(C3)C1)C2)c1n[nH]c2ccccc12`, the Activity at Cannabinoid receptor 1 [1] and on Cannabinoid receptor 2 [6] was greater than 50% in each case. The pEC50 at Cannabinoid receptor 1 [2] is 4.77; on Cannabinoid receptor 2 [9], 7.07. Besides, the IC50 result on Cannabinoid receptor 2 [3] and on Cannabinoid receptor 1 [10] was “Not Active” throughout. Also, the Emax at Cannabinoid receptor 2 [4] stood at 73.9%; at Cannabinoid receptor 1 [8], 67.3%. The Kinetic_solubility in [5] and in data set [12] was less than 10 uM/L throughout. The “log(Kinetic_solubility)” value in data set [5] and in data set [12] was less than -5 throughout. Further, on Cannabinoid receptor 1 [7], the inhibition at 10 µM was less than 50%. Further, on Cannabinoid receptor 2 [11], the inhibition was less than 50%.
Consider `O=C(NC12CC3CC(CC(C3)C1)C2)c1nn(CCN2CCOCC2)c2ccccc12`, for which the Activity at Cannabinoid receptor 1 [1] and at Cannabinoid receptor 2 [6] was greater than 50% in each case. The pEC50 was 6.52 at Cannabinoid receptor 1 [2] and 7.24 at Cannabinoid receptor 2 [9]. The IC50 result on Cannabinoid receptor 2 [3] and at Cannabinoid receptor 1 [10] was “Not Active” in each case. Moreover, the Emax at Cannabinoid receptor 2 [4] was 85.3%; on Cannabinoid receptor 1 [8] it was 109%. Besides, the inhibition at 10 µM on Cannabinoid receptor 1 [7] is less than 50%. For the same compound, the inhibition on Cannabinoid receptor 2 [11] was less than 50%.
As to `CCCCCn1cc(C(=O)NC23CC4CC(CC(C4)C2)C3)c2cccnc21`, the Activity at Cannabinoid receptor 1 [1] and at Cannabinoid receptor 2 [6] was greater than 50% each time. Further, the pEC50 was 6.13 on Cannabinoid receptor 1 [2] and 7.49 on Cannabinoid receptor 2 [9]. For the same compound, the IC50 entry at Cannabinoid receptor 2 [3] and at Cannabinoid receptor 1 [10] was “Not Active” throughout. In addition, the Emax on Cannabinoid receptor 2 [4] turned out to be 79.4%; on Cannabinoid receptor 1 [8], 39.1%. Further, the inhibition at 10 µM on Cannabinoid receptor 1 [7] was less than 50%. For the same compound, on Cannabinoid receptor 2 [11], the inhibition is less than 50%.
Regarding `O=C(NC12CC3CC(CC(C3)C1)C2)c1cn(CCN2CCOCC2)c2ncccc12`, the Kinetic_solubility in data set [13] amounted to 86.6 uM/L; in data set [14] it was 69.43 uM/L. Also, the “log(Kinetic_solubility)” value in data set [13] is given as -4.06; in data set [14], -4.15. Moreover, the Activity was less than 50% at Cannabinoid receptor 1 [1] and greater than 50% at Cannabinoid receptor 2 [6]. Moreover, the pEC50 at Cannabinoid receptor 1 [2] was less than 5.00; at Cannabinoid receptor 2 [9], 7.32. The IC50 entry on Cannabinoid receptor 2 [3] and at Cannabinoid receptor 1 [10] was “Not Active” in each case. The Emax at Cannabinoid receptor 2 [4] came out at 25.7%. Further, the inhibition at 10 µM on Cannabinoid receptor 1 [7] was less than 50%. The inhibition at Cannabinoid receptor 2 [11] was less than 50%.
On to `CCCCCn1nc(C(=O)NC23CC4CC(CC(C4)C2)C3)c2ccccc21`, for which the Activity at Cannabinoid receptor 1 [1] and at Cannabinoid receptor 2 [6] was greater than 50% in each case. Also, the results for the pEC50 at Cannabinoid receptor 1 [2] and on Cannabinoid receptor 2 [9] were 7.42 and 7.04, respectively. Also, the IC50 result on Cannabinoid receptor 2 [3] and on Cannabinoid receptor 1 [10] was “Not Active” throughout. The Emax at Cannabinoid receptor 2 [4] amounted to 58.5%; on Cannabinoid receptor 1 [8], 99.6%. For the same compound, the inhibition at 10 µM on Cannabinoid receptor 1 [7] is less than 50%. Also, on Cannabinoid receptor 2 [11], the inhibition was less than 50%.
With `O=C(NC12CC3CC(CC(C3)C1)C2)c1nc2ccccc2n1CCCCCO`, the results for the Kinetic_solubility in data set [15] and in data set [16] were 32.88 uM/L and 96 uM/L, respectively. The entries for the “log(Kinetic_solubility)” value in data set [15] and in data set [16] were -4.48 and -4.02, respectively. Besides, the Activity at Cannabinoid receptor 1 [1] is less than 50%; on Cannabinoid receptor 2 [6] it was greater than 50%. The pEC50 on Cannabinoid receptor 1 [2] was less than 5.00; at Cannabinoid receptor 2 [9], 7.17. Also, the IC50 entry on Cannabinoid receptor 2 [3] and at Cannabinoid receptor 1 [10] was “Not Active” each time. For the same compound, at Cannabinoid receptor 2 [4], the Emax stood at 64%. Also, at Cannabinoid receptor 1 [7], the inhibition at 10 µM was less than 50%. Further, the inhibition on Cannabinoid receptor 2 [11] was less than 50%.
For `O=C(NC12CC3CC(CC(C3)C1)C2)c1cc2ccccc2n1CCCCO`, in data set [17], the Kinetic_solubility was found to be 23.71 uM/L and the “log(Kinetic_solubility)” value is given as -4.63. In data set [18], the Kinetic_solubility amounted to 16.77 uM/L and the “log(Kinetic_solubility)” value is -4.78.
